# Experimental data taken from ChEMBL document CHEMBL1255403, “Genetic dissection of azole resistance mechanisms in Candida albicans and their validation in a mouse model of disseminated infection” (2010).
# How the values were obtained:
# Type in all cases: functional
# Candida albicans [1] = assay: Antibacterial activity against Fluconazole resistant Candida albicans DSY3604 containing tac1delta/delta ERG11-1/ERG11-5 genotype by EUCAST standards based broth microdilution method
# In short: (§1)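 Cells grew overnight in YEPD at 30°C and were diluted to 5 × 10^4 cells/ml in RPMI 1640 (MOPS 0.165 M, pH 7, 2% glucose, 1% DMSO). Drug from aqueous stock was 100-fold diluted. Plates ran 24 h at 35°C and were read at 450 nm. MIC was the concentration giving >50% OD decrease versus drug-free control.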
# Candida albicans [2] = assay: Antibacterial activity against Fluconazole resistant Candida albicans DSY3706 containing tac1delta/delta ERG11-1/ERG11-1 genotype by EUCAST standards based broth microdilution method; in short: as §1
# Candida albicans [3] = assay: Antibacterial activity against Fluconazole resistant Candida albicans DSY3604 containing tac1delta/delta ERG11-1/ERG11-5 genotype by EUCAST standards based broth microdilution method sCandida albicans DSY294
# Candida albicans [4] = assay: […] activity against Fluconazole resistant Candida albicans DSY3706 containing tac1delta/delta ERG11-1/ERG11-1 genotype by EUCAST standards based broth microdilution method sCandida albicans DSY294
# Candida albicans [5] = assay: […] activity against Fluconazole resistant Candida albicans DSY296 overexpressing multidrug transporter gene CDR1 and CDR2 and containing ERG11 G464S mutation by EUCAST standards based broth microdilution method relative to wildtype sCandida albicans DSY294
# Candida albicans [6] = assay: Antibacterial activity against Fluconazole resistant Candida albicans DSY3083 containing tac1delta/delta genotype by EUCAST standards based broth microdilution method; in short: as §1
# Candida albicans [7] = assay: Antibacterial activity against Fluconazole resistant Candida albicans DSY3608 containing tac1delta/delta ERG11-1/ERG11-1 (TAC1-1) genotype by EUCAST standards based broth microdilution method; in short: as §1
# Candida albicans [8] = assay: Antibacterial activity against Fluconazole resistant Candida albicans DSY3606 containing tac1delta/delta ERG11-1/ERG11-1 (TAC1-5) genotype by EUCAST standards based broth microdilution method sCandida albicans DSY294
# Candida albicans [9] = assay: Antibacterial activity against Fluconazole resistant Candida albicans DSY3606 containing tac1delta/delta ERG11-1/ERG11-1 (TAC1-5) genotype by EUCAST standards based broth microdilution method; in short: as §1
# Candida albicans [10] = assay: Antibacterial activity against Fluconazole resistant Candida albicans DSY3752 containing (TAC1-5/TAC1-5 ERG11-1/ERG11-1) genotype by EUCAST standards based broth microdilution method; in short: as §1
# Candida albicans [11] = assay: Antibacterial activity against azole-susceptible Candida albicans DSY294 by EUCAST standards based broth microdilution method; in short: as §1
# Candida albicans [12] = assay: […] activity against Fluconazole resistant Candida albicans DSY3608 containing tac1delta/delta ERG11-1/ERG11-1 (TAC1-1) genotype by EUCAST standards based broth microdilution method sCandida albicans DSY294
# Candida albicans [13] = assay: Antibacterial activity against Fluconazole resistant Candida albicans DSY296 overexpressing multidrug transporter gene CDR1 and CDR2 and containing ERG11 G464S mutation by EUCAST standards based broth microdilution method; in short: as §1
# Candida albicans [14] = assay: Antibacterial activity against Fluconazole resistant Candida albicans DSY3083 containing tac1delta/delta genotype by EUCAST standards based broth microdilution method sCandida albicans DSY294
# Candida albicans [15] = assay: […] activity against Fluconazole resistant Candida albicans DSY3752 containing (TAC1-5/TAC1-5 ERG11-1/ERG11-1) genotype by EUCAST standards based broth microdilution method sCandida albicans DSY294
# Candida albicans [16] = assay: Antibacterial activity against Fluconazole resistant Candida albicans DSY3706 containing tac1delta/delta ERG11-1/ERG11-1 genotype infected in BALB/c mouse assessed as weight change administered intraperitoneally 1 hr post bacterial challenge measured 3 days post infection
# In short: (§2)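 Female BALB/c mice (18 to 22 g) infected i.v. with saline suspension of C. albicans grown overnight in NGY medium. […] Percentage body weight change over 3 days; ED50 = dose reducing mean weight change below 50% of controls.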
# Candida albicans [17] = assay: Antibacterial activity against Fluconazole resistant Candida albicans DSY3706 containing tac1delta/delta ERG11-1/ERG11-1 genotype infected in BALB/c mouse administered intraperitoneally 1 hr post bacterial challenge measured 3 days post infection
# In short: (§3)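 Female BALB/c mice (18–22 g) infected i.v. with a saline suspension of NGY-grown yeast. The challenge inoculum was strain-specific, set by pilot dose-finding. […] Endpoint at 72 h. Median of ED50s from kidney burden, weight change and outcome score.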
# Candida albicans [18] = assay: […] activity against Fluconazole resistant Candida albicans DSY3606 containing tac1delta/delta ERG11-1/ERG11-1 (TAC1-5) genotype infected in BALB/c mouse assessed as weight change administered intraperitoneally 1 hr post […] measured 3 days post infection
# Candida albicans [19] = assay: Antibacterial activity against azole-susceptible Candida albicans DSY294 containing CIp10 to restore URA3 function infected in BALB/c mouse assessed as effect on infection outcome score administered intraperitoneally 1 hr post bacterial challenge measured 3 days post infection
# In short: (§4)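 Intravenous infection of female BALB/c mice with a strain-specific inoculum. […] ED50 was derived from the 3-day infection outcome score at 72 h.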
# Candida albicans [20] = assay: Antibacterial activity against azole-susceptible Candida albicans DSY294 containing CIp10 to restore URA3 function infected in BALB/c mouse assessed as reduction in kidney microbial burden administered intraperitoneally 1 hr post bacterial challenge measured 3 days post infection
# In short: (§5)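 At 72 h the left kidney was homogenised in saline and viable counts taken as log10 CFU/g. ED50 was the dose lowering the mean burden >1.5 log below controls.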
# Candida albicans [21] = assay: Antibacterial activity against Fluconazole resistant Candida albicans DSY3083 containing tac1delta/delta genotype containing CIp10 to restore URA3 function infected in BALB/c mouse administered intraperitoneally 1 hr post bacterial challenge measured 3 days post infection; in short: as §3
# Candida albicans [22] = assay: Antibacterial activity against Fluconazole resistant Candida albicans DSY3606 containing tac1delta/delta ERG11-1/ERG11-1 (TAC1-5) genotype infected in BALB/c mouse assessed as reduction in kidney microbial burden administered intraperitoneally 1 hr post bacterial challenge measured 3 days post infection; in short: as §5
# Candida albicans [23] = assay: Antibacterial activity against Fluconazole resistant Candida albicans DSY3606 containing tac1delta/delta ERG11-1/ERG11-1 (TAC1-5) genotype infected in BALB/c mouse administered intraperitoneally 1 hr post bacterial challenge measured 3 days post infection; in short: as §3
# Candida albicans [24] = assay: Antibacterial activity against Fluconazole resistant Candida albicans DSY296 overexpressing multidrug transporter gene CDR1 and CDR2 and containing ERG11 G464S mutation containing CIp10 to restore URA3 function infected in BALB/c mouse administered intraperitoneally 1 hr post bacterial challenge measured 3 days post infection; in short: as §3
# Candida albicans [25] = assay: Antibacterial activity against Fluconazole resistant Candida albicans DSY3083 containing tac1delta/delta genotype containing CIp10 to restore URA3 function infected in BALB/c mouse assessed as reduction in kidney microbial burden administered intraperitoneally 1 hr post bacterial challenge measured 3 days post infection; in short: as §5
# Candida albicans [26] = assay: Antibacterial activity against Fluconazole resistant Candida albicans DSY3083 containing tac1delta/delta genotype containing CIp10 to restore URA3 function infected in BALB/c mouse assessed as effect on infection outcome score administered intraperitoneally 1 hr post bacterial challenge measured 3 days post infection; in short: as §4
# Candida albicans [27] = assay: Antibacterial activity against Fluconazole resistant Candida albicans DSY296 overexpressing multidrug transporter gene CDR1 and CDR2 and containing ERG11 G464S mutation containing CIp10 to restore URA3 function infected in BALB/c mouse assessed as weight change administered intraperitoneally 1 hr post bacterial challenge measured 3 days post infection
# Candida albicans [28] = assay: Antibacterial activity against azole-susceptible Candida albicans DSY294 containing CIp10 to restore URA3 function infected in BALB/c mouse assessed as weight change administered intraperitoneally 1 hr post bacterial challenge measured 3 days post infection; in short: as §2
# Candida albicans [29] = assay: Antibacterial activity against Fluconazole resistant Candida albicans DSY3083 containing tac1delta/delta genotype containing CIp10 to restore URA3 function infected in BALB/c mouse assessed as weight change administered intraperitoneally 1 hr post bacterial challenge measured 3 days post infection
# Candida albicans [30] = assay: Antibacterial activity against Fluconazole resistant Candida albicans DSY296 overexpressing multidrug transporter gene CDR1 and CDR2 and containing ERG11 G464S mutation containing CIp10 to restore URA3 function infected in BALB/c mouse assessed as effect on infection outcome score administered intraperitoneally 1 hr post bacterial challenge measured 3 days post infection; in short: as §4
# Candida albicans [31] = assay: Antibacterial activity against Fluconazole resistant Candida albicans DSY296 overexpressing multidrug transporter gene CDR1 and CDR2 and containing ERG11 G464S mutation containing CIp10 to restore URA3 function infected in BALB/c mouse assessed as reduction in kidney microbial burden administered intraperitoneally 1 hr post bacterial challenge measured 3 days post infection; in short: as §5
# Candida albicans [32] = assay: Antibacterial activity against Fluconazole resistant Candida albicans DSY3706 containing tac1delta/delta ERG11-1/ERG11-1 genotype infected in BALB/c mouse assessed as effect on infection outcome score administered intraperitoneally 1 hr post bacterial challenge measured 3 days post infection; in short: as §4
# Candida albicans [33] = assay: Antibacterial activity against azole-susceptible Candida albicans DSY294 containing CIp10 to restore URA3 function infected in BALB/c mouse administered intraperitoneally 1 hr post bacterial challenge measured 3 days post infection; in short: as §3
# Candida albicans [34] = assay: Antibacterial activity against Fluconazole resistant Candida albicans DSY3706 containing tac1delta/delta ERG11-1/ERG11-1 genotype infected in BALB/c mouse assessed as reduction in kidney microbial burden administered intraperitoneally 1 hr post bacterial challenge measured 3 days post infection; in short: as §5
# Candida albicans [35] = assay: Antibacterial activity against Fluconazole resistant Candida albicans DSY3606 containing tac1delta/delta ERG11-1/ERG11-1 (TAC1-5) genotype infected in BALB/c mouse assessed as effect on infection outcome score administered intraperitoneally 1 hr post bacterial challenge measured 3 days post infection; in short: as §4
Compound,MIC (Candida albicans [1]) [µg/mL],MIC (Candida albicans [2]) [µg/mL],fold change (FC) (Candida albicans [3]),fold change (FC) (Candida albicans [4]),fold change (FC) (Candida albicans [5]),MIC (Candida albicans [6]) [µg/mL],MIC (Candida albicans [7]) [µg/mL],fold change (FC) (Candida albicans [8]),MIC (Candida albicans [9]) [µg/mL],MIC (Candida albicans [10]) [µg/mL],MIC (Candida albicans [11]) [µg/mL],fold change (FC) (Candida albicans [12]),MIC (Candida albicans [13]) [µg/mL],fold change (FC) (Candida albicans [14]),fold change (FC) (Candida albicans [15]),other results
CCC(C)n1ncn(-c2ccc(N3CCN(c4ccc(OCC5COC(Cn6cncn6)(c6ccc(Cl)cc6Cl)O5)cc4)CC3)cc2)c1=O (centres undefined) [ITRACONAZOLE],0.031,0.0156,2,1,16,0.031,0.031,8,0.125,0.25,0.0156,2,0.25,2,16,
CC[C@@H]([C@H](C)O)n1ncn(-c2ccc(N3CCN(c4ccc(OC[C@@H]5CO[C@@](Cn6cncn6)(c6ccc(F)cc6F)C5)cc4)CC3)cc2)c1=O [POSACONAZOLE],0.031,0.031,1,1,8,0.031,0.031,8,0.25,0.25,0.0312,1,0.25,1,8,
C[C@@H](c1ncncc1F)[C@](O)(Cn1cncn1)c1ccc(F)cc1F [VORICONAZOLE],0.0625,0.0078,8,1,256,0.125,0.0078,16,0.125,0.125,0.0078,1,2,16,16,
OC(Cn1cncn1)(Cn1cncn1)c1ccc(F)cc1F [FLUCONAZOLE],2,0.25,8,1,,4,0.25,16,4,4,0.25,1,64,16,16,MIC (Candida albicans [16]): 1 µg/mL; MIC (Candida albicans [17]): 3.5 µg/mL; MIC (Candida albicans [18]): 120 µg/mL; MIC (Candida albicans [19]): 3.5 µg/mL; MIC (Candida albicans [20]): 10 µg/mL; MIC (Candida albicans [21]): 10 µg/mL; MIC (Candida albicans [22]): 120 µg/mL; MIC (Candida albicans [23]): 120 µg/mL; MIC (Candida albicans [24]): 200 µg/mL; MIC (Candida albicans [25]): 10 µg/mL; MIC (Candida albicans [26]): 10 µg/mL; MIC (Candida albicans [27]): 120 µg/mL; MIC (Candida albicans [28]): 1 µg/mL; MIC (Candida albicans [29]): 10 µg/mL; MIC (Candida albicans [30]): 200 µg/mL; MIC (Candida albicans [31]): > 200 µg/mL; MIC (Candida albicans [32]): 3.5 µg/mL; MIC (Candida albicans [33]): 3.5 µg/mL; MIC (Candida albicans [34]): 3.5 µg/mL; MIC (Candida albicans [35]): 120 µg/mL
